Measurements: ChEMBL document CHEMBL1221214, “Cytosporone B is an agonist for nuclear orphan receptor Nur77” (Nat Chem Biol, 2008)
≈ marks a conversion by molar mass, not a printed value. Calls of active or inactive are those of the source. No cut-off for these calls is given here.

Tests used:
[1] = target: T1, Nuclear receptor subfamily 4immunitygroup A member 1 (Homo sapiens, UniProt P22736); assay: Agonist activity at nuclear orphan receptor Nur77 in human BGC823 cells bearing beta-galactosidase expression vector assessed as transcriptional activation of retinoic acid receptor response element after 12 hrs by luciferase assay; format: functional, cell-based; settings: BGC-823
T1 sequence (P22736 whole entry): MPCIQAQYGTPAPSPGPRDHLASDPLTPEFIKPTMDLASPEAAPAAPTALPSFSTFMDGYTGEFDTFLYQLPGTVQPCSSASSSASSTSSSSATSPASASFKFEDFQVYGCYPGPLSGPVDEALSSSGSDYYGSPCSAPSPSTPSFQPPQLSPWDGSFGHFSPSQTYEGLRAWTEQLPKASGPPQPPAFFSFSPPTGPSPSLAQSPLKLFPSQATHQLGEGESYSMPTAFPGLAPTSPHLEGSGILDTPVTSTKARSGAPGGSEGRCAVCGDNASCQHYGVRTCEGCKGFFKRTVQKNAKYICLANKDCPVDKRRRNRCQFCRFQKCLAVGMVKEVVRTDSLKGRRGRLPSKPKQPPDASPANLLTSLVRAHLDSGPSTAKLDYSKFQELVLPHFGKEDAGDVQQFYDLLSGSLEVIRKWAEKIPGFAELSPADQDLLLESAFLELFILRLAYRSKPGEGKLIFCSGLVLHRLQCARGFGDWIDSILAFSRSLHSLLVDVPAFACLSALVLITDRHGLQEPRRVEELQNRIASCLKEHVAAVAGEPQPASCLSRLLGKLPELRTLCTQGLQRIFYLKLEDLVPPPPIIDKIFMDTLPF

[2] = target: T1, Nuclear receptor subfamily 4immunitygroup A member 1; assay: Agonist activity at nuclear orphan receptor Nur77 in human BGC823 cells bearing beta-galactosidase expression vector assessed as transcriptional activation of thyroid receptor reporter gene after 12 hrs by luciferase assay; format: functional, cell-based; settings: BGC-823
[3] = target: T1, Nuclear receptor subfamily 4immunitygroup A member 1; assay: Binding affinity to nuclear orphan receptor Nur77-ligand binding domain at 5 Um by fluorescence quenching analysis
[4] = target: T1, Nuclear receptor subfamily 4immunitygroup A member 1; assay: Binding affinity to nuclear orphan receptor Nur77 assessed as conformational change in receptor by CD spectroscopic
[5] = target: T1, Nuclear receptor subfamily 4immunitygroup A member 1; assay: Binding affinity to nuclear orphan receptor Nur77 by sedimentation equilibrium assay
[6] = target: T1, Nuclear receptor subfamily 4immunitygroup A member 1; assay: Agonist activity at nuclear orphan receptor Nur77 expressed in human BGC823 cells co-transfected with fused GAL4-DBD assessed as transactivation after 12 hrs by luciferase reporter gene assay; format: functional, cell-based; settings: BGC-823
[7] = target: T1, Nuclear receptor subfamily 4immunitygroup A member 1; assay: Agonist activity at nuclear orphan receptor Nur77 expressed in human BGC823 cells co-transfected with fused GAL4-Y453A assessed as transactivation after 12 hrs by luciferase reporter gene assay; format: functional, cell-based; settings: BGC-823
[8] = target: Nuclear receptor subfamily 4 group A member 3 (Homo sapiens) (UniProt Q92570); assay: Agonist activity at nuclear orphan receptor NOR1 expressed in human BGC823 cells co-transfected with fused GAL4-NOR1(LBD) assessed as transactivation after 12 hrs by transactivation assay; format: functional, cell-based; settings: BGC-823
Chain of Nuclear receptor subfamily 4 group A member 3 (Homo sapiens) (Q92570 whole entry, the tested form may be a part): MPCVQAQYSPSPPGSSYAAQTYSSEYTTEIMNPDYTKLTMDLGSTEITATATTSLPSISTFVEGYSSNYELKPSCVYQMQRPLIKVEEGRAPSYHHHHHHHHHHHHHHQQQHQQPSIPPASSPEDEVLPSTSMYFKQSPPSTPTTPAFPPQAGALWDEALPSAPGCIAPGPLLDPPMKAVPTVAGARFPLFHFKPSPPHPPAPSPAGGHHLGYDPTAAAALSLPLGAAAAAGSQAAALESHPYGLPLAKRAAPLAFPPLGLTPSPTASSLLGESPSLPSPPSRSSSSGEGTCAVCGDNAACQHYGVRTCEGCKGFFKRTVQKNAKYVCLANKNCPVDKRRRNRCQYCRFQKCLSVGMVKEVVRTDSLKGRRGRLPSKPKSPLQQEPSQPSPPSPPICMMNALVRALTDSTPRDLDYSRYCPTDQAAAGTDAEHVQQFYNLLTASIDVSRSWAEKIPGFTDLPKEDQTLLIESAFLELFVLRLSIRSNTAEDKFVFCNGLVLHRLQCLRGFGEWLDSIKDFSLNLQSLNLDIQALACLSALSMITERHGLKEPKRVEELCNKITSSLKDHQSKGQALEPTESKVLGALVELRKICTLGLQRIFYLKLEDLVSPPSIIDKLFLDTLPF

[9] = system: Mus musculus; assay: Increase in blood glucose level in Nr4a1 deficient mouse C57BL/6 at 50 mg/kg, ip within 30 mins; format: functional; settings: route intraperitoneal
Method in brief: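 C57BL/6 mice (wild-type or Nr4a1-/-, six weeks old) fasted 16 h with water, then given 50 mg kg-1 intraperitoneally. DMSO (50 μl) or injection without vehicle served as controls. Tail-vein blood glucose was read by glucometer at 15, 30, 60, 90, 120, 180 and 300 min. Means ± s.e.m.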

[10] = target: Nuclear receptor subfamily 4 group A member 1 (Mus musculus) (UniProt P12813); assay: Agonist activity at Nur77 in wild-type mouse C57BL/6 assessed as glucose-6-phosphatase mRNA at 50 mg/kg, ip within 30 mins by real-time PCR analysis relative to control; format: functional, organism-based; parameters: dose 50 mg/kg
Chain of Nuclear receptor subfamily 4 group A member 1 (Mus musculus) (P12813 whole entry): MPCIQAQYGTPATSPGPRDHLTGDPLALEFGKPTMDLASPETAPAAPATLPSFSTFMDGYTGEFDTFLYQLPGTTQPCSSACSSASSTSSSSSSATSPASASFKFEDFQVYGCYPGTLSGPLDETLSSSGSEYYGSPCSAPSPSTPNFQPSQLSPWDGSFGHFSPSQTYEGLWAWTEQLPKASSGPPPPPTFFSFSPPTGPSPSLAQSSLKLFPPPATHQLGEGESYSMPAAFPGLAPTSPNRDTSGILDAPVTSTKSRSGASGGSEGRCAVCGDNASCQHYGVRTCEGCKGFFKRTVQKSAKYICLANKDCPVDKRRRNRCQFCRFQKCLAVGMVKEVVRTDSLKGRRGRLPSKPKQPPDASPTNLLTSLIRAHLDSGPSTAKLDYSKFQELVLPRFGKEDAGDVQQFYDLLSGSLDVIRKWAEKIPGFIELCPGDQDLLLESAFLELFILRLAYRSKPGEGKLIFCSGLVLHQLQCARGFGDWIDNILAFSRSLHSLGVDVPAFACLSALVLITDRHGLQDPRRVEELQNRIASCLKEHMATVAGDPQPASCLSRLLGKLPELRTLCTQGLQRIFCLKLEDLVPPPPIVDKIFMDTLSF

[11] = target: Nuclear receptor subfamily 4 group A member 1 (Mus musculus) (UniProt P12813); assay: Agonist activity at Nur77 in wild-type mouse C57BL/6 assessed as fructose-1,6-bisphosphatase mRNA at 50 mg/kg, ip within 30 mins by real-time PCR analysis relative to control; format: functional, organism-based; parameters: dose 50 mg/kg
[12] = target: Nuclear receptor subfamily 4 group A member 1 (Mus musculus) (UniProt P12813); assay: Agonist activity at Nur77 in wild-type mouse C57BL/6 assessed as hexokinase gene at 50 mg/kg, ip within 30 to 300 mins by real-time PCR analysis; format: functional, organism-based; parameters: dose 50 mg/kg
[13] = target: Nuclear receptor subfamily 4 group A member 1 (Mus musculus) (UniProt P12813); assay: Agonist activity at Nur77 in wild-type mouse C57BL/6 assessed as phosphofructokinase mRNA at 50 mg/kg, ip within 30 to 300 mins by real-time PCR analysis; format: functional, organism-based; parameters: dose 50 mg/kg
[14] = target: Nuclear receptor subfamily 4 group A member 1 (Mus musculus) (UniProt P12813); assay: Agonist activity at Nur77 in Nr4a1 deficient mouse C57BL/6 assessed as glucose-6-phosphatase mRNA at 50 mg/kg, ip by real-time PCR analysis; format: functional, organism-based; parameters: dose 50 mg/kg
[15] = target: Nuclear receptor subfamily 4 group A member 1 (Mus musculus) (UniProt P12813); assay: Agonist activity at Nur77 in insulin treated mouse C57BL/6 assessed as glucose-6-phosphatase mRNA after 60 mins by real-time PCR relative to control; format: functional
[16] = target: Nuclear receptor subfamily 4 group A member 1 (Mus musculus) (UniProt P12813); assay: Agonist activity at Nur77 in insulin treated mouse C57BL/6 assessed as fructose-1,6-bisphosphatase mRNA after 60 mins by real-time PCR relative to control; format: functional
[17] = system: BGC-823; assay: Induction of Nur77 mediated apoptosis in human BGC823 cells transfected with si-Nur77 at 5 uM after 48 hrs by flow cytometry assay; format: functional; settings: in the assay text read “5 ug/ml” for “5 uM”
Method in brief: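 BGC-823 gastric cancer cells, transfected or not with Nur77 siRNA or scrambled control siRNA, then exposed to 5 μg ml-1 for 48 h. Apoptotic cells were counted by flow cytometry.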

[18] = system: BGC-823; assay: Induction of Nur77 mediated apoptosis in human BGC823 cells assessed as cytochrome C release […] at 5 uM after 24 hrs by Western blotting analysis; format: functional, cell-based
[19] = system: BGC-823; assay: Induction of Nur77 mediated apoptosis in human BGC823 cells assessed as cytochrome C release from mitochondria at 5 uM after 24 hrs by Western blotting analysis; format: functional, cell-based
[20] = system: SW-620; assay: Antiproliferative activity against human SW620 cells assessed as number of viable cells after 72 hrs by MTT assay; format: functional
Method in brief: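 BGC-823 gastric and SW620 colon cancer cells incubated 72 h with various Csn-B concentrations; viable cells counted by MTT assay.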

[21] = Antiproliferative activity against human H1299 cells assessed as number of viable cells after 72 hrs by MTT assay; format: functional, NCI-H1299
[22] = system: HepG2; assay: Antiproliferative activity against human HepG2 cells assessed as number of viable cells after 72 hrs by MTT assay; format: functional, cell-based
[23] = system: NIH3T3; assay: Antiproliferative activity against mouse NIH/3T3 cells assessed as number of viable cells after 72 hrs by MTT assay; format: functional, cell-based
[24] = system: Mycobacterium tuberculosis; assay: Antimicrobial activity against Mycobacterium tuberculosis; format: functional, organism-based
[25] = system: Staphylococcus aureus; assay: Antimicrobial activity against Staphylococcus aureus; format: functional, organism-based
[26] = system: Saccharomyces cerevisiae; assay: Antimicrobial activity against Saccharomyces cerevisiae; format: functional, organism-based
[27] = system: BGC-823; assay: Antitumor activity against human BGC823 cells expressing Nur77-WT xenografted in athymic nude mouse BALB/c assessed as tumor weight 13 mg/kg, ip twice a week after 4 weeks; format: functional, organism-based; parameters: dose 13 mg/kg
Method in brief: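 BALB/c athymic nude mice (~16 g, 4 weeks old, 28 °C, sterile housing) inoculated subcutaneously with 0.05 ml BGC-823 cell suspension (wild-type, si-Nur77 or si-Ctrl sublines; 2.5×10^10 l-1), n = 6; after 1 week, Csn-B 13 mg kg-1 ip twice weekly or DMSO; tumors weighed at 4 weeks; means ± s.d., two-tailed t-test.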

[28] = target: T1, Nuclear receptor subfamily 4immunitygroup A member 1; assay: Agonist activity at nuclear orphan receptor Nur77 expressed in human BGC823 cells co-transfected with pLuc-500 containing Nr4a1 promoter assessed as transcriptional activity; format: functional, cell-based; settings: BGC-823
[29] = target: T1, Nuclear receptor subfamily 4immunitygroup A member 1; assay: Induction of Nur77-SRC3 interaction in HEK293T cells by GST-pull-down assay; format: cell-based; settings: HEK-293T
Method in brief: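 293T cells transfected with Flag-SRC-1, -2 or -3 and treated at 10⁻⁶ M for 3 h. Lysates were incubated with GST-Nur77 or GST alone, and bound SRC was detected by pull-down against input levels.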

[30] = target: Nuclear receptor subfamily 4 group A member 1 (Mus musculus) (UniProt P12813); assay: Agonist activity at Nur77 in Nr4A1 deficient mouse assessed as transcriptional activation of luciferase reporter gene relative to control; format: functional
[31] = target: T1, Nuclear receptor subfamily 4immunitygroup A member 1; assay: Agonist activity at Nur77 expressed in human BGC823 cells assessed as Nr4a1mRNA expression by real-time PCR; format: functional, cell-based; settings: BGC-823
[32] = system: BGC-823; assay: Antitumor activity against human BGC823 cells expressing si-Nur77 xenografted in athymic nude mouse BALB/c assessed as apoptotic cells by TUNEL assay; format: functional
Method in brief: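 Tumors from the subcutaneous BGC-823 xenograft nude mice (wild-type, si-Nur77 or si-Ctrl cells; Csn-B 13 mg kg-1 ip twice weekly or DMSO for 4 weeks) were sectioned and apoptotic cells detected by TUNEL assay.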

SMILES: CCCCCCCC(=O)c1c(O)cc(O)cc1CC(=O)OCC [CYTOSPORONE B]
- Activity [1]: inactive
- Activity [2]: inactive
- Activity [3]: Active
- Activity [4]: Active
- Activity [5]: Active
- Activity [6]: inactive
- Activity [7]: inactive
- Activity [8]: inactive
- Activity [9]: 5.8 mM
- Activity [10]: Active
- fold change (FC) [11]: 3
- Activity [12]: inactive
- Activity [13]: inactive
- Activity [14]: inactive
- fold change (FC) [15]: 6.23
- fold change (FC) [16]: 3.05
- Activity [17]: 20.1%
- Activity [18]: Active
- Activity [19]: Active
- inhibition (INH) [20]: >70%
- inhibition (INH) [21]: >=40%
- Activity [22]: Active
- inhibition [23]: Active
- IC50 [24]: 250 µg/mL (≈ 775 µM)
- IC50 [25]: 12.5 µg/mL (≈ 38.8 µM)
- IC50 [26]: 1.56 µg/mL (≈ 4.84 µM)
- Activity [27]: Active
- Activity [28]: inactive
- Activity [29]: inactive
- Activity [30]: inactive
- Activity [31]: Active
- Activity [32]: Active
